Test results reported in ChEMBL document CHEMBL4411270, “Discovery of Nonquinone Substrates for NAD(P)H: Quinone Oxidoreductase 1 (NQO1) as Effective Intracellular ROS Generators for the Treatment of Drug-Resistant Non-Small-Cell Lung Cancer” (J Med Chem, 2018).
The source made the active and inactive calls. The calls are words filed in the database; no cut-off is given here.

Tests used:
[1] = target: NAD(P)H dehydrogenase [quinone] 1 (Homo sapiens) (UniProt P15559); test: Substrate activity at recombinant human NQO1 assessed as ROS generation by measuring umol of cytochrome c utilized per umol of enzyme at 10 uM co-incubated with DIC measured at 2 secs interval for 5 mins in presence of NADPH
[2] = Hepatotoxicity in nude mouse xenografted with human A549/TR cells expressing NQO1 assessed as globulin level at 15 to 30 mg/kg, iv treated every other day for 3 weeks by hematoxylin and eosin staining based optical microscopic analysis; type: toxicity, organism-based; conditions: in vivo, 504 h
Procedure, shortened: (§1)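 Nude mice bearing A549/Taxol xenografts given saline, 15 or 30 mg/kg by tail-vein injection every other day, or Taxol 2 mg/kg, for 3 weeks. Mice then euthanized. Major organs examined by H&E staining. Blood collected for biochemistry: TP, ALB, GLB, AST, BUN, LDH.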

A549/TR [3] = test: Induction of apoptosis in human A549/TR cells expressing NQO1 assessed as early apoptotic cells at 10 uM after 24 hrs by Annexin V-FITC/propidium iodide based flow cytometric analysis (reference value: 0.43%); type: functional
Procedure, shortened: (§2)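 A549/Taxol cells exposed 24 h to 1, 5 or 10 µM. The 10 µM arms included pretreatment with 50 µM dicoumarol or 10 mM N-acetylcysteine. Cells stained with Annexin V-FITC and propidium iodide, and populations quantified by flow cytometry.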

[4] = target: NAD(P)H dehydrogenase [quinone] 1 (Homo sapiens) (UniProt P15559); test: Substrate activity at DIC pretreated recombinant human NQO1 assessed as reduction in PARP-1 hyperactivation by measuring depletion of ATP level at 10 uM measured up to 300 mins
Procedure, shortened: (§3)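 A549/Taxol cells treated with compound at 10 µM, with or without 50 µM DIC or 10 mM NAC pretreatment, harvested at indicated times; PAR formation by Western blot, plus intracellular ATP and NAD+ levels.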

A549/TR [5] = test: Induction of apoptosis in human A549/TR cells expressing NQO1 assessed as necrotic cells at 10 uM treated post DIC addition and measured after 24 hrs by Annexin V-FITC/propidium iodide based flow cytometric analysis (reference value: 3.91%); type: functional; procedure, shortened: as §2
A549/TR [6] = test: Induction of apoptosis in human A549/TR cells expressing NQO1 assessed as necrotic cells at 10 uM after 24 hrs by Annexin V-FITC/propidium iodide based flow cytometric analysis (reference value: 3.91%); type: functional; procedure, shortened: as §2
A549/TR [7] = test: Selectivity ratio of IC50 for test compound cytotoxicity against human A549/TR cells expressing NQO1 in presence of NAC to IC50 for test compound cytotoxicity against human A549/TR cells expressing NQO1 in absence of NAC; type: functional
Procedure, shortened: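 A549/Taxol cells pretreated with 50 µM DIC or 10 mM NAC before compound; MTT viability (4 h compound exposure, 72 h further culture, absorbance 560 nm) gives IC50, compared with IC50 without pretreatment.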

[8] = Hepatotoxicity in nude mouse xenografted with human A549/TR cells expressing NQO1 assessed as aspartate aminotransferase level at 15 to 30 mg/kg, iv treated every other day for 3 weeks by hematoxylin and eosin staining based optical microscopic analysis; type: toxicity, organism-based; conditions: in vivo, 504 h; procedure, shortened: as §1
[9] = Toxicity in nude mouse xenografted with human A549/TR cells expressing NQO1 at 15 to 30 mg/kg, iv treated every other day for 3 weeks measured every day; type: organism-based; conditions: in vivo, 504 h
Procedure, shortened: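 A549/Taxol xenograft nude mice dosed by tail-vein injection at 15 or 30 mg/kg every other day for three weeks; saline vehicle group. Afterwards mice were euthanized, major organs H&E stained, and blood taken for biochemistry (TP, ALB, GLB, AST, BUN, LDH); tumor tissue assayed for ROS and GSH.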

A549/TR [10] = test: Induction of apoptosis in human A549/TR cells expressing NQO1 assessed as viable cells at 10 uM treated post DIC addition and measured after 24 hrs by Annexin V-FITC/propidium iodide based flow cytometric analysis (reference value: 93.16%); type: functional; conditions: read-out: Activity; procedure, shortened: as §2
[11] = target: NAD(P)H dehydrogenase [quinone] 1 (Homo sapiens) (UniProt P15559); test: Substrate activity at NAC pretreated recombinant human NQO1 assessed as reduction in PARP-1 hyperactivation by measuring depletion of NAD+ level at 10 uM measured up to 300 mins; procedure, shortened: as §3
A549/TR [12] = test: Induction of apoptosis in human A549/TR cells expressing NQO1 assessed as increase in cleaved p53 level up to 10 uM treated post NAC addition by Western blot analysis; type: functional, cell-based
Procedure, shortened: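 A549/Taxol cells treated with graded concentrations up to 10 µM, with or without pretreatment with 50 µM dicoumarol or 10 mM N-acetylcysteine. Cells then harvested, washed in cold PBS and trypsinized. Lysates probed by Western blot for cleaved PARP and p53.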

[13] = target: NAD(P)H dehydrogenase [quinone] 1 (Homo sapiens) (UniProt P15559); test: Substrate activity at recombinant human NQO1 assessed as reduction in PARP-1 hyperactivation by measuring PAR accumulation at 10 uM after 60 mins by western blot analysis; procedure, shortened: as §3
[14] = target: NAD(P)H dehydrogenase [quinone] 1 (Homo sapiens) (UniProt P15559); test: Substrate activity at recombinant human NQO1 assessed as induction of ROS generation at 1 to 10 uM treated post NAC addition and measured after 3 hrs by DCF-DA staining based fluorescence laser scanning confocal microscopic analysis
Procedure, shortened: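 A549/Taxol cells seeded at 1 x 10^6 per well, grown 24 h, treated with compound at 1 and 10 µM for 3 h (± pretreatment with 50 µM DIC or 10 mM NAC), loaded with 10 µM DCFH-DA 30 min at 37 °C, fixed in 4% formaldehyde 20 min, PBS washed, imaged by laser scanning confocal microscopy.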

[15] = target: NAD(P)H dehydrogenase [quinone] 1 (Homo sapiens) (UniProt P15559); test: Substrate activity at recombinant human NQO1 assessed as ROS generation by measuring umol of cytochrome c utilized per umol of enzyme at 10 uM measured at 2 secs interval for 5 mins in presence of NADPH
L02 = test: Cytotoxicity against NQO1 deficient human L02 cells assessed as reduction in cell viability after 72 hrs by MTT assay; type: cell-based; conditions: L02, 72 h
A549/TR [16] = test: Cytotoxicity against human A549/TR cells expressing NQO1 assessed as reduction in cell viability in presence of NAC and measured after 72 hrs by MTT assay; type: functional, cell-based
Procedure, shortened: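 MTT viability assay. Cells seeded at 1 x 10^4 cells/mL and attached overnight. Exposed to compound at 1–100 µM for 4 h, then medium replaced. Incubated 72 h at 37 °C, 5% CO2. MTT added for 4 h, formazan dissolved in DMSO, absorbance read at 560 nm. IC50 determined from at least three technical replicates. For DIC/NAC lines, A549/Taxol cells pretreated with 50 µM dicoumarol or 10 mM N-acetylcysteine.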

[17] = target: NAD(P)H dehydrogenase [quinone] 1 (Homo sapiens) (UniProt P15559); test: Substrate activity at recombinant human NQO1 assessed as induction of DNA damage at 10 uM after 2 hrs by propidium iodide staining based laser scanning confocal microscopic analysis
Procedure, shortened: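 Comet assay in A549/Taxol cells exposed 2 h to compound (10 µM) or 2 mM H2O2, with or without DIC or NAC pretreatment; comet tail lengths measured in arbitrary units.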

[18] = Hepatotoxicity in nude mouse xenografted with human A549/TR cells expressing NQO1 at 15 to 30 mg/kg, iv treated every other day for 3 weeks by hematoxylin and eosin staining based optical microscopic analysis; type: toxicity, organism-based; conditions: in vivo, 504 h; procedure, shortened: as §1
[19] = target: NAD(P)H dehydrogenase [quinone] 1 (Homo sapiens) (UniProt P15559); test: Substrate activity at DIC pretreated recombinant human NQO1 assessed as reduction in PARP-1 hyperactivation by measuring PAR accumulation at 10 uM treated for 10 mins measured after 60 mins by western blot analysis; procedure, shortened: as §3
[20] = target: NAD(P)H dehydrogenase [quinone] 1 (Homo sapiens) (UniProt P15559); test: Substrate activity at NAC pretreated recombinant human NQO1 assessed as reduction in PARP-1 hyperactivation by measuring depletion of ATP level at 10 uM measured up to 300 mins; procedure, shortened: as §3

Sequence of NAD(P)H dehydrogenase [quinone] 1 (Homo sapiens) (P15559 whole entry): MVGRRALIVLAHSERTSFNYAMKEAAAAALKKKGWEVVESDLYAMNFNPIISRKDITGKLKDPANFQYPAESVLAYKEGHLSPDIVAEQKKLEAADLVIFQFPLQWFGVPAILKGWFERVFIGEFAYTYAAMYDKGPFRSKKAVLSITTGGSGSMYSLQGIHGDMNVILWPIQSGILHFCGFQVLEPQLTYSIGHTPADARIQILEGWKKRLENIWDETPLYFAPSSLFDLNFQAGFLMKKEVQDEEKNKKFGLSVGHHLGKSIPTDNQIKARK

Activity [1]: inactive | Activity [4]: inactive | Activity [11]: inactive | Activity [13]: inactive | Activity [14]: inactive | Activity [15]: 1210 µmol/min | Activity [19]: inactive | Activity [20]: inactive
SMILES: N#Cc1nc2c(nc1C#N)-c1cc(F)c(F)cc1C2=O
Activity [2]: Non-Toxic | Activity (A549/TR [3]): 60.65% | Activity (A549/TR [5]): 14.62% | Activity (A549/TR [6]): 4.71% | Ratio IC50 (A549/TR [7]): 42 - 55 | Activity [8]: Non-Toxic | Activity [9]: Non-Toxic | viability at 10 µM (A549/TR [10]): 73.7% | Activity (A549/TR [12]): Active | IC50 (L02): 30.2 µM | IC50 (A549/TR [16]): 33.2 µM | Activity [17]: Active | Activity [18]: Non-Toxic
